pIC50: −log10 of the molar value. Activity calls are given as the source filed them. The rule behind the calls is not given here.
What was measured:
Cytochrome P450 3A4 [1] = molecular target: T1, Cytochrome P450 3A4 (Homo sapiens, UniProt P08684); test: Inhibition of CYP3A4 (unknown origin) using midazolam substrate; type: ADME
Mus musculus [2] = test: Suppression of blood glucose concentration in 0.3 to 4.5 mg/kg, ip GLP1(9-36)NH2-treated normoglycemic C57Bl/6J mouse at 30 mg/kg, po dosed 1 hrs before test by oral glucose-tolerance test; type: functional, organism-based
Outline: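 Male C57Bl/6J mice aged 10–11 weeks, n=6, fasted overnight. Rifampicin 60 mg/kg p.o. 2.5 h before the oGTT, compound p.o. 1 h before, GLP1(9-36)NH2 i.p. (0.3, 1, 3, 4.5 mg/kg) 15 min before. Glucose 2 g/kg orally. Tail-vein blood glucose by glucometer at 0, 15, 30, 60 and 90 min.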

[3] = Lipophilicity, logD of the compound at pH 7.4 at 25 degC; type: physicochemical; settings: buffer
[4] = Chemical stability in pH 1.1 buffer; type: physicochemical
[5] = AUClast in Wistar rat at 10 mg/kg, po administered as single dose measured up to 24 hrs ESI-LC/MS-MS analysis; type: ADME, organism-based; parameters: dose 10 mg/kg, time < 24 hr, route oral; settings: in vivo
Outline: (§1)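 Single dose of compound: 3 mg/kg i.v. in solution (75% water : 25% of 75% Glycoferol/25% Cremophor) or 10 mg/kg p.o. as wet-milled suspension (0.6% methylcellulose, 0.5% Tween 80 in water); male Wistar rats n=3 per route, female C57Bl6 mice n=24 per route. Plasma sampled 0.25–24 h (p.o.), 0.083–24 h (i.v.); heparinized plasma, acetonitrile precipitation, ESI-LC/MS-MS (LOQ 1 ng/mL rat, 5 ng/mL mouse); noncompartmental analysis, linear trapezoidal.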

[6] = AUClast in C57Bl6 mouse at 10 mg/kg, po administered as single dose measured up to 24 hrs ESI-LC/MS-MS analysis; type: ADME, organism-based; parameters: dose 10 mg/kg, time < 24 hr, route oral; settings: in vivo; outline: as §1
[7] = Clearance in Wistar rat at 3 mg/kg, iv administered as single dose treated 2 hrs after dosing with 40 mg/kg, po OATP/MRP2 inhibitor rifampicin and measured up to 24 hrs ESI-LC/MS-MS analysis; type: ADME, organism-based; settings: in vivo
Outline: (§2)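 Male Wistar rats (n=3 per route) pretreated orally with rifampicin 40 mg/kg (0.6% methylcellulose, 0.5% Tween 80 in water) 2 h before compound, given 3 mg/kg i.v. in Glycoferol/Cremophor-water solution or 10 mg/kg p.o. wet-milled suspension. Plasma sampled up to 24 h; ESI-LC/MS-MS after acetonitrile precipitation (LOQ 1 ng/mL); noncompartmental analysis.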

Mus musculus [8] = test: Suppression of blood glucose concentration in ob/ob C57Bl/6J mouse model of T2DM at 30 mg/kg, po in absence of OATP/MRP2 inhibitor rifampicin and/or GLP1(9-36)NH2 by oral glucose-tolerance test; type: functional, organism-based
Outline: (§3)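 Male ob/ob mice aged 10–11 weeks, n=7, randomised on blood glucose and fasted overnight. Rifampicin 60 mg/kg p.o. 2.5 h before the oGTT, compound 30 mg/kg p.o. 1 h before, GLP1(9-36)NH2 i.p. 15 min before, each given as indicated. Glucose 2 g/kg orally. Tail-vein glucose by glucometer at 0, 15, 30, 60 and 90 min.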

[9] = Clearance in human hepatocytes assessed per million cells by LC-MS/MS analysis; type: ADME, cell-based, Hepatocyte
Outline: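 Intrinsic clearance in primary human hepatocytes ([…] as printed) or mouse hepatocytes, compound 0.5–5 µM; quinidine or ketoconazole added to define CYP2D6/CYP3A4 contribution; LC-MS/MS analysis.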

[10] = molecular target: Voltage-gated inwardly rectifying potassium channel KCNH2 (Homo sapiens, UniProt Q12809); test: Inhibition of human ERG by patch clamp assay
Sequence of Voltage-gated inwardly rectifying potassium channel KCNH2 (Q12809 whole entry): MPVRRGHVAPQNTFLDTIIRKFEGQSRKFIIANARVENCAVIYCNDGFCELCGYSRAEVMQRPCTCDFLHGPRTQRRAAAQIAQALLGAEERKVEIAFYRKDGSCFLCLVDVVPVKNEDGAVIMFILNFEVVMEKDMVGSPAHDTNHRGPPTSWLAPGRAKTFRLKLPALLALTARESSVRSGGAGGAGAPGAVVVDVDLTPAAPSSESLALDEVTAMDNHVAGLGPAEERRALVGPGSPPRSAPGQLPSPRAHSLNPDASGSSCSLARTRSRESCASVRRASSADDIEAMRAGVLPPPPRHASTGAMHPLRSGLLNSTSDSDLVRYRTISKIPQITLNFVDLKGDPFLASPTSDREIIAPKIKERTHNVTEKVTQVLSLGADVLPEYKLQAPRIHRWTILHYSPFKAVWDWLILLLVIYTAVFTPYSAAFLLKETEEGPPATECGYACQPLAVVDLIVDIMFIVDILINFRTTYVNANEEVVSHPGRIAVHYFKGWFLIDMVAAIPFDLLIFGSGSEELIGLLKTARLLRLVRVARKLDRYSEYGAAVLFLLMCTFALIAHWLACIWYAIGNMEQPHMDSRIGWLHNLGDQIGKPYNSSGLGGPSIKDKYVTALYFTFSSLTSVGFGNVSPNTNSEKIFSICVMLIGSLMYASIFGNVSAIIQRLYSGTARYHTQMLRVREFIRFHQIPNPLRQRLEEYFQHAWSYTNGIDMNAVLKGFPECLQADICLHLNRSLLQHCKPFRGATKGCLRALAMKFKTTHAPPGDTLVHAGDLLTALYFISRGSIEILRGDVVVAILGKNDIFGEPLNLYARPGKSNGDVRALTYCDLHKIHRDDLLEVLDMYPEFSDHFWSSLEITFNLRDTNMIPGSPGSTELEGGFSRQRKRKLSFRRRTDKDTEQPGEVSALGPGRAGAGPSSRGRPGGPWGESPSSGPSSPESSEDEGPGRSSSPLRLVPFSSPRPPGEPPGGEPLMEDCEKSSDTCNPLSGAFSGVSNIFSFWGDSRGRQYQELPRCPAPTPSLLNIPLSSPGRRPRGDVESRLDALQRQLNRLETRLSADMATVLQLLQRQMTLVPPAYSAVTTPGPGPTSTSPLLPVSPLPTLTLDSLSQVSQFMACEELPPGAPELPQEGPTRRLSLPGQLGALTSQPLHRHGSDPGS

Cytochrome P450 3A4 [11] = molecular target: T1, Cytochrome P450 3A4; test: Inhibition of CYP3A4 (unknown origin) using testosterone as substrate; type: ADME
[12] = Cmax in Wistar rat at 10 mg/kg, po administered as single dose treated 2 hrs after dosing with 40 mg/kg, po OATP/MRP2 inhibitor rifampicin and measured up to 24 hrs ESI-LC/MS-MS analysis; type: ADME, organism-based; parameters: dose 10 mg/kg, route oral; settings: in vivo; outline: as §2
Mus musculus [13] = test: Suppression of blood glucose concentration in GLP1(9-36)NH2-treated ob/ob C57Bl/6J mouse model of T2DM at 30 mg/kg, po dosed 1 hrs before test and treated with 60 mg/kg, po OATP/MRP2 inhibitor rifampicin 2.5 hrs prior to oral glucose-tolerance test; type: functional, organism-based; outline: as §3
OATP1B3 = molecular target: T2, OATP1B3 (Homo sapiens, UniProt Q9NPD5); test: Substrate activity at human OATP1B3 expressed in HEK293 cells assessed as increase in compound uptake at 1 uM incubated up to 15 mins LC-MS/MS analysis relative to control relative to control; type: ADME, cell-based; settings: HEK293 cells expressing human OATP1B3, read-out: FC
T2 sequence (Q9NPD5 whole entry): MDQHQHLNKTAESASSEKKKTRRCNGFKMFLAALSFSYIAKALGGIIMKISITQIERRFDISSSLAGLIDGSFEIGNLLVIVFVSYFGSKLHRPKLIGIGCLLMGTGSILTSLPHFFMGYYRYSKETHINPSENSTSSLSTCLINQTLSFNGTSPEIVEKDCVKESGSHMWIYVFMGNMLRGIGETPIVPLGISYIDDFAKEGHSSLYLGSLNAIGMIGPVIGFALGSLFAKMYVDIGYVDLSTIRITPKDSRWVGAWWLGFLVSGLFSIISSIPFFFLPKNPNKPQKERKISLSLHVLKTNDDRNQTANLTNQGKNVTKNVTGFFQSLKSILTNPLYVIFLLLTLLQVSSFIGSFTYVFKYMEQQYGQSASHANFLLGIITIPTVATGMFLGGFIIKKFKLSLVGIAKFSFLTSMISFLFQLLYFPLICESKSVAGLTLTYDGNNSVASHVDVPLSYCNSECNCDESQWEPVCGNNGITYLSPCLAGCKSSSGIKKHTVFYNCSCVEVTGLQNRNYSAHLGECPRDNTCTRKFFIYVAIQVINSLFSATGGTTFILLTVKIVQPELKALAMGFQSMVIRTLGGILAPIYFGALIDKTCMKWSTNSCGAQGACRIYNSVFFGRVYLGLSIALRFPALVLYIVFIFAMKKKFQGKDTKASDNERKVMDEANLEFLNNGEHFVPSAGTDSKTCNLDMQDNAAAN
Outline: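 HEK-TR cells overexpressing hOATP1B1 or hOATP1B3, run in parallel with control HEK-TR cells, seeded at 1 x 10⁵ cells/well one day before. Time-dependent uptake of 1 μM compound in HBSS at 37 °C, quadruplicates. Uptake stopped with ice-cold buffer, cells washed, lysed and quantified by LC-MS/MS. Uptake ratio calculated against the control cells.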

Pancreatic islet = test: Inhibition of glucose-stimulated insulin secretion in dispersed GLP-1(-/-) mouse pancreatic islets at 10 uM incubated for 2 hrs by ELISA; type: functional, cell-based

T1 sequence (P08684 whole entry): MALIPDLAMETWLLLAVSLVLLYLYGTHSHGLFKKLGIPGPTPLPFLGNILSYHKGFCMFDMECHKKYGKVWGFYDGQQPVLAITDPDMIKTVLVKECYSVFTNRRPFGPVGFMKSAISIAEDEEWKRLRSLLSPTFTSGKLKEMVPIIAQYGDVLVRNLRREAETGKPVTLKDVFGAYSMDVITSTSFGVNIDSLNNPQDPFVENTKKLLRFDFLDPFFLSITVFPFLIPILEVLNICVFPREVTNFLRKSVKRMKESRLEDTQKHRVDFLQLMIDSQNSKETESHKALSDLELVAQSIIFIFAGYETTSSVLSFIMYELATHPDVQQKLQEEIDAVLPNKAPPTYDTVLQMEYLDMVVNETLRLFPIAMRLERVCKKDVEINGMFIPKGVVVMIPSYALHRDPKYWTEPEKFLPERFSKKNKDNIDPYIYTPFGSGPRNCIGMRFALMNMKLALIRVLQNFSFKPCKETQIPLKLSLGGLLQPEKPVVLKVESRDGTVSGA

Row | pIC50 (Cytochrome P450 3A4 [1]) | logD [3] | Stability [4] | AUClast [5] | AUC(0-t) at 24 h [6] | clearance [7] | CLH [9] | pIC50 (Cytochrome P450 3A4 [11]) | Cmax [12] | uptake ratio at 0.25 h, 1 µM (OATP1B3) | SMILES | Activity (Mus musculus [2]) | Activity (Mus musculus [8]) | pIC50 [10] | Activity (Mus musculus [13]) | inhibition (Pancreatic islet)
1 | < 4.30 | 1.7 | 98% | 110 ng·h/mL | 109 ng·h/mL | 19.2 mL/min/kg | 0.184 mL/h/10^6 cells | < 4.30 | 1130 ng/mL | 6 to 22 | CC(C)(C)OC(=O)n1c2c(c3ccccc31)C[C@H]1C(=O)N3C[C@@H](CC(=O)O)C[C@H]3[C@@H]2N1C(=O)CC1CCC(F)(F)CC1 | Dose-dependent effect | inactive | < 4.52 | Active | 
2 |  |  |  |  |  |  |  |  |  |  | CC(O)CCN1C[C@H]2c3c(c4ccccc4n3C(=O)OC(C)(C)C)C[C@@H](C1=O)N2C(=O)CC1CCC(F)(F)CC1 (stereo not given in full) |  |  |  |  | Active

— ChEMBL document CHEMBL4354813, “Design, Synthesis, and Pharmacological Evaluation of Potent Positive Allosteric Modulators of the Glucagon-like Peptide-1 Receptor (GLP-1R)” (J Med Chem, 2020)
